In ChEMBL document CHEMBL1123830, “gamma-Aminobutyric acid esters. 3. Synthesis, brain uptake, and pharmacological properties of C-18 glyceryl lipid esters of GABA with varying degree of unsaturation” (J Med Chem, 1987):

Assays:
Mus musculus [1] = test: Tested for the quanitity of [14C]-labeled (radioactivity) compound taken up into the brain following subcutaneous injection at a 100 mg/kg; assay type: functional
[2] = Ratio of the amount in brain as a percent of that present in liver at 5 min is expressed as Brain penetration index (BPI); assay type: functional
Outline: (§1)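 Male Balb-c mice (20 ± 2 g) received ¹⁴C-labeled lipid (label on the GABA portion) sc, as diacetate salt or free amine, in 15% propylene glycol in water. Killed at 5 min; brain and liver weighed and homogenized in SDS/EDTA phosphate buffer (pH 7.6), then scintillation counted. nmol/g computed from total radioactivity. BPI = ([brain]/[liver]) × 100. Mean ± SD of three, or two, measurements.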

Mus musculus [3] = test: Tested for the quanitity of [14C]-labeled (radioactivity) compound taken up into the liver following subcutaneous injection at a 100 mg/kg; assay type: functional
[4] = Partition coefficient in octanol/water system was determined; assay type: physicochemical
[5] = Brain-uptake index (BUI) was determined for the compound in rat; assay type: functional
Outline: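 Rat carotid bolus: male Sprague-Dawley rats (200-300 g) under deep Nembutal anesthesia received a 0.15-mL bolus of ³H2O plus ¹⁴C-labeled compound in 0.01 M HEPES (pH 7.4) into the right carotid artery. Decapitated 5 s later; ipsilateral forebrain homogenized in SDS/urea/EDTA/phosphate buffer (pH 7.4). Duplicate aliquots counted by scintillation, corrected for quench and spillover. BUI = (¹⁴C/³H cpm) brain / (¹⁴C/³H cpm) injectate. Values uncorrected.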

[6] = Partition coefficient in octanol/water system was determined using [14C]-labeled compounds.; assay type: physicochemical
Mus musculus [7] = test: Tested for the quanitity of [14C]-labeled (radioactivity) compound taken up into the liver following subcutaneous injection at a 36 mg/kg; assay type: functional; outline: as §1
Mus musculus [8] = test: Percentage decrease in general motor activity with respect to vehicle-injected control in mice at a dose of 30 mg/kg after ip administration; assay type: functional; details: route intraperitoneal
Mus musculus [9] = test: Tested for the quanitity of [14C]-labeled (radioactivity) compound taken up into the brain following subcutaneous injection at a 36 mg/kg; assay type: functional; outline: as §1
Mus musculus [10] = test: Tested for the quanitity of [14C]-labeled (radioactivity) compound taken up into the brain following subcutaneous injection at a 40 mg/kg; assay type: functional; outline: as §1
Mus musculus [11] = test: Tested for the quanitity of [14C]-labeled (radioactivity) compound taken up into the liver following subcutaneous injection at a 40 mg/kg; assay type: functional; outline: as §1
Mus musculus [12] = test: Tested for the quanitity of [14C]-labeled (radioactivity) compound taken up into the brain following subcutaneous injection at a 54 mg/kg; assay type: functional; outline: as §1
Mus musculus [13] = test: Tested for the quanitity of [14C]-labeled (radioactivity) compound taken up into the liver following subcutaneous injection t a 54 mg/kg; assay type: functional; outline: as §1
Mus musculus [14] = test: Tested for the quanitity of [14C]-labeled (radioactivity) compound taken up into the liver following subcutaneous injection; assay type: functional
Mus musculus [15] = test: Tested for the quanitity of [14C]-labeled (radioactivity) compound taken up into the brain following subcutaneous injection; assay type: functional
Mus musculus [16] = test: Tested for the quanitity of [14C]-labeled (radioactivity) compound taken up into the liver following subcutaneous injection at a 41 mg/kg; assay type: functional; outline: as §1
Mus musculus [17] = test: Tested for the quanitity of [14C]-labeled (radioactivity) compound taken up into the brain following subcutaneous injection at a 41 mg/kg; assay type: functional; outline: as §1
Mus musculus [18] = test: Tested for the quanitity of [14C]-labeled (radioactivity) compound taken up into the liver following subcutaneous injection at a 44 mg/kg; assay type: functional; outline: as §1
Mus musculus [19] = test: Tested for the quanitity of [14C]-labeled (radioactivity) compound taken up into the brain following subcutaneous injection at a 44 mg/kg; assay type: functional; outline: as §1

SMILES | BPI [2] | BUI [5] | K [6] | Decrease (Mus musculus [8]) | other results
CC/C=C/C/C=C/C/C=C/CCCCCCCC(=O)OCC(COC(=O)CCCN)OC(=O)CCCN (stereo in doubt) | 75% | 31.5 | – | – | Activity (Mus musculus [1]): 2.81 nM/g; Activity (Mus musculus [3]): 3.79 nM/g; K [4]: 2.13
CCCCCCCC/C=C/CCCCCCCC(=O)OCC(COC(=O)CCCN)OC(=O)CCCN (stereo unspecified) | 17% | 53.2 | 6 | 74% | Activity (Mus musculus [7]): 6.32 nM/g; Activity (Mus musculus [9]): 1.07 nM/g
CC/C=C/C/C=C/C/C=C/CCCCCCCC(=O)OCC(COC(=O)CCCN)OC(=O)CCCN (stereo in doubt; 3d) | 15% | – | – | 82.6% | Activity (Mus musculus [10]): 1.07 nM/g; Activity (Mus musculus [11]): 7.86 nM/g
CCCCC/C=C/C/C=C/CCCCCCCC(=O)OCC(COC(=O)CCCN)OC(=O)CCCN (stereo in doubt; 3c) | 14% | – | – | 89.3% | Activity (Mus musculus [12]): 1.32 nM/g; Activity (Mus musculus [13]): 9.19 nM/g
NCCCC(=O)O [GAMMA-AMINOBUTYRIC ACID] | 0.96% | 2 | 0.004 | 62.1% | Activity (Mus musculus [14]): 4.2 nM/g; Activity (Mus musculus [15]): 0.041 nM/g
CCCCC/C=C/C/C=C/CCCCCCCC(=O)OCC(COC(=O)CCCN)OC(=O)CCCN (stereo in doubt; 3c (L2G2)) | 97% | 25.9 | – | – | Activity (Mus musculus [16]): 8 nM/g; K [4]: 4.2; Activity (Mus musculus [17]): 7.74 nM/g
CCCCCCCCCCCCCCCCCC(=O)OCC(COC(=O)CCCN)OC(=O)CCCN (stereo unspecified) | 28% | 45.1 | 8.6 | 62.1% | Activity (Mus musculus [18]): 6.92 nM/g; Activity (Mus musculus [19]): 1.89 nM/g
